# pIC50, pKi: −log10 of the molar value. Activity calls are given as the source filed them. The rule behind the calls is not given here.
# Assays:
# Escherichia coli [1] = assay: Inhibition of intrinsic ATPase activity of Escherichia coli SecA expressed in Escherichia coli BL21.19 cells assessed as hydrolysis of ATP at 200 uM after 2 hrs by malachite green colorimetric method
# Outline: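 Single-concentration screen: compound at 200 µM with His-tagged ecSecA at 0.5 µM (50 µg/ml) and 100 µM ATP, 37 °C, 2 h. Buffer was 50 mM Tris–HCl, 50 mM KCl, 5 mM MgCl2, 0.4 mg/ml BSA, pH 8.0. Free Pi was detected with malachite green reagent (20 min rt, absorbance 660 nm).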
# [2] = Inhibition of ATPase activity of Escherichia coli SecA expressed in Escherichia coli BL21.19 cells assessed as hydrolysis of ATP after 2 hrs using Dixon plot analysis by malachite green colorimetric method
# Escherichia coli [3] = assay: Mixed-type inhibition of ATPase activity of Escherichia coli SecA expressed in Escherichia coli BL21.19 cells assessed as hydrolysis of ATP after 2 hrs using MM equation at 25 to 200 uM by malachite green colorimetric method
# [4] = Inhibition of intrinsic ATPase activity of Escherichia coli SecA expressed in Escherichia coli BL21.19 cells assessed as hydrolysis of ATP after 2 hrs by malachite green colorimetric method
# Outline: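 Recombinant His-tagged ecSecA at 0.5 µM (50 µg/ml) was incubated at 37 °C with 100 µM ATP and compound (0–200 µM) for 2 h. Buffer was 50 mM Tris–HCl, 50 mM KCl, 5 mM MgCl2, 0.4 mg/ml BSA, pH 8.0. Released Pi was read with malachite green (20 min rt, 660 nm). Rates were taken relative to no-compound, and IC50 was fitted by nonlinear regression from three independent experiments.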
# Staphylococcus aureus = assay: Inhibition of intrinsic ATPase activity of Staphylococcus aureus SecA expressed in Escherichia coli BL21.19 cells assessed as hydrolysis of ATP after 2 hrs by malachite green colorimetric method; conditions: dose or concentration not given here
# Outline: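 His-tagged saSecA1 at 4 µM (400 µg/ml) was incubated at 28 °C for 2 h with 100 µM ATP. Buffer was 50 mM HEPES, 50 mM KCl, 2 mM MgCl2, 0.4 mg/ml BSA, pH 7.5. Liberated Pi was quantified with malachite green (20 min room temperature, 660 nm).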
Compound,inhibition (Escherichia coli [1]) [%],Activity (Escherichia coli [1]),inhibition (Staphylococcus aureus) [%],other results
CC(C)(C)OC(=O)N1CCN(c2nc3nc(N)nc(-c4ccc(F)cc4)c3s2)CC1,50,,,
Nc1nc(-c2ccc(F)cc2)c2sc(N3CCNCC3)nc2n1,35,,,
Nc1nc(-c2ccc(F)cc2)c2sc(N3CCN(C(=O)COc4ccc(Cl)cc4)CC3)nc2n1,76,,,pKi [2]: 4.22; inhibition (Escherichia coli [3]): Active; pIC50 [4]: 3.87
COCCNc1nc2nc(N)nc(-c3ccc(F)cc3)c2s1,50,,,
CC(=O)N1CCN(c2nc(N)nc3nc(-c4ccc(F)cc4)sc23)CC1,50,,,
COCCNc1nc2nc(N)nc(N3CCOCC3)c2s1,,Active,,
Nc1nc(N2CCOCC2)c2sc(N3CCOCC3)nc2n1,,Active,,
Nc1nc(N2CCOCC2)c2sc(C#Cc3ccccc3)nc2n1,,Active,40,
Nc1nc(N2CCN(C(=O)COc3ccc(Cl)cc3)CC2)c2sc(-c3ccc(F)cc3)nc2n1,50,,,
Cc1cccc(NC(=O)N2CCN(c3nc(N)nc4nc(-c5ccc(F)cc5)sc34)CC2)c1,,,40,
Cc1cccc(NC(=O)N2CCN(c3nc4nc(N)nc(-c5ccc(F)cc5)c4s3)CC2)c1,50,,40,
Nc1nc(N2CCOCC2)c2sc(/C=C/c3ccccc3)nc2n1,70,,40,pIC50 [4]: 3.71
Nc1nc(N2CCOCC2)c2sc(-c3ccc(F)cc3)nc2n1,,Active,,

# Reference: ChEMBL document CHEMBL1641421, “Synthesis of novel 5-amino-thiazolo[4,5-d]pyrimidines as E. coli and S. aureus SecA inhibitors” (Bioorg Med Chem, 2011)
